Experimental findings from PubChem BioAssay AID588843 (Broad Institute, 2011) are described below.

Molecules are shown by their SMILES. Records with an inconclusive call do not appear. Activity calls are given as the source filed them. How the calls were made is not given here.

The first assay deals with ldlA CHO mSR-BI C384S, [3H]cholesterol efflux to HDL. Put plainly: HDL-directed free cholesterol efflux, C384S receptor cells – cell-based, ldlA CHO, [3H]cholesterol, single point, dry powder, mechanism study for SR-BI HDL uptake inhibitor project (AID 588843).
Conditions: not given
The method in brief: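 Assay system: Cys384S SR-BI ldlA CHO cells | Medium: HEPES-buffered medium with 0.5% FAF-BSA | Dosing: Test compound with 0.5% DMSO final in well | Schedule: 2-day [3H]cholesterol labelling, 1% FAF-BSA equilibration, 1-h pre-exposure, 2-h efflux | Detection: Liquid scintillation counting of [3H]cholesterol in medium and cells | Read-out basis: % [3H]cholesterol effluxed to medium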
As to `O=C(Nc1ccc(-c2nc3cc(NC(=O)c4ccc(NC(=O)c5cccc6ccccc56)cc4)ccc3[nH]2)cc1)c1ccc(NC(=O)c2cccc3ccccc23)cc1`, the outcome was active.

As for `CCOC(=O)N1CCC(NC(=O)c2ccc3c(c2)N(Cc2ccc(F)cc2)CCS3)CC1`, the outcome was active.

The same assay, now with this note: at 1 µM; stronger effect = lower value.
For `COc1ccc(-c2nnn(CC(=O)N(C3CCCCC3)C(C)C(=O)NC3CCCC3)n2)cc1OC` (centres undefined), the cholesterol efflux is 14.2%.

`CCOc1ccccc1/C=C/c1onc(C)c1S(=O)(=O)N1CCC(C(=O)NC(C)(C)C)CC1`: the cholesterol efflux was 7.29%.

Regarding `O=C(Nc1ccc(-c2nc3ccc(NC(=O)c4ccccc4)cc3[nH]2)cc1)c1ccccc1`, the cholesterol efflux was 11.7%.

As to `O=C(Nc1cccc(NC(=O)c2cc([N+](=O)[O-])ccc2Cl)n1)c1cc([N+](=O)[O-])ccc1Cl`, the cholesterol efflux is 14.2%.

Take `CC(OC(=O)c1cccc(NS(C)(=O)=O)c1)C(=O)Nc1ccc(N2CCOCC2)cc1` (centres undefined): the cholesterol efflux was 10.3%.

For the compound `Cc1ccccc1NC(=O)NCC1CCN(c2ccc(S(=O)(=O)N3CCOCC3)cc2)CC1`, the cholesterol efflux was 18.4% (inactive).

Regarding `O=C(Nc1cc(C(F)(F)F)ccc1Cl)c1ccccc1NS(=O)(=O)c1ccc(Cl)cc1`, the cholesterol efflux was 21.7% (inactive).

As to `CCC(=O)N1CCc2cc(-c3csc(NC(=O)c4ccco4)n3)ccc21`, the cholesterol efflux was 9.04%.

For the compound `COc1ccc([C@H]2CC(=O)C=C(c3cccc4c3sc3ccccc34)C2)cc1OC`, the cholesterol efflux is 18.7% (inactive).

With `O=C(Nc1ccc(Cl)cc1C(=O)c1ccc(Cl)cc1)c1cc(Br)ccc1NS(=O)(=O)c1ccc(Cl)cc1`, the cholesterol efflux is 21.7% (inactive).

As for `O=C(Nc1ccc(-c2nc3cc(NC(=O)c4ccccc4[N+](=O)[O-])ccc3o2)cc1)c1ccccc1[N+](=O)[O-]`, the cholesterol efflux was 5.43%.

Turning to `N#Cc1sc2nc(C3CC3)cc(-c3ccc(Cl)cc3)c2c1N`, the cholesterol efflux is 14.7%.

Turning to `Cc1cc(C)c2c(c1)NC(c1cc3c(cc1Br)OCO3)C1CC=CC21` (centres undefined), the cholesterol efflux was 19% (inactive).

In the case of `CC(C)OCCCNC(=O)c1ccc(C2SCC(=O)N2Cc2ccco2)cc1` (centres undefined), the cholesterol efflux was 18.9% (inactive).

On to `O=C(Nc1cc(Cl)ccc1Cl)c1cc(Br)ccc1NS(=O)(=O)c1ccc(Cl)c([N+](=O)[O-])c1`, for which the cholesterol efflux is 20.5% (inactive).

Turning to `CCOc1ccc(NC(=O)CN2CCN(CC(=O)Nc3cc(OC)cc(OC)c3)CC2)cc1`, the cholesterol efflux was 17.9% (inactive).

On to `COc1ccc(OC)c(CCNC(=O)c2ccc3c(c2)N(Cc2ccc(F)cc2)CCS3)c1`, for which the cholesterol efflux is 16.9% (inactive).

For the compound `COc1cccc(-c2csc(N3CCN(C(=S)Nc4cccc(Cl)c4)CC3)n2)c1`, the cholesterol efflux was 16.6% (inactive).

For `Cc1cc(SC(C)C(=O)Nc2ncc(Cl)cc2Cl)nc2ccccc12` (centres undefined), the cholesterol efflux was 15.5%.

For the compound `CCn1c(COc2c(C)cccc2C)nnc1SCC(=O)N1CCN(c2ccccc2)CC1`, the cholesterol efflux was 17.1% (inactive).

`Cc1ccc2oc(-c3cccc(NC(=O)c4cc(-n5cnnc5)ccc4Cl)c3)nc2c1`: the cholesterol efflux is 19.7% (inactive).

For the compound `Cc1cc(C(=O)C(C)OC(=O)C2=NNC(=O)CC2)c(C)n1-c1ccc(OC(F)F)cc1` (centres undefined), the cholesterol efflux was 16.5% (inactive).

As to `COC(=O)c1cn(C(=O)c2cccc3ccccc23)c2ccccc12`, the cholesterol efflux was 19.2% (inactive).

For `Cc1ccc(-c2nnc(N3CCC(C)CC3)c3ccccc23)cc1C`, the cholesterol efflux was 20.5% (inactive).

On to `O=C(Nc1ccccc1Cl)c1ccccc1NS(=O)(=O)c1ccccc1`, for which the cholesterol efflux is 21% (inactive).

For the compound `O=C(Nc1ccc(-c2nc3cc(NC(=O)c4ccccc4Cl)ccc3o2)cc1)c1ccccc1Cl`, the cholesterol efflux was 5.15%.

As for `Cc1cc(C)n(CC(=O)NC2CCCc3c2cnn3-c2ccc(C)c(C)c2)n1` (centres undefined), the cholesterol efflux is 17.2% (inactive).

The same assay, now with this note: measured here: second test run; at 1 µM; stronger effect = lower value.
In turn, `COc1ccc(-c2nnn(CC(=O)N(C3CCCCC3)C(C)C(=O)NC3CCCC3)n2)cc1OC` (centres undefined) came in with a cholesterol efflux of 7.04%.

Consider `CCC(=O)N1CCc2cc(-c3csc(NC(=O)c4ccco4)n3)ccc21`, for which the cholesterol efflux worked out at 7.93%.

In turn, `O=C(Nc1ccc(-c2nc3cc(NC(=O)c4ccc(NC(=O)c5cccc6ccccc56)cc4)ccc3[nH]2)cc1)c1ccc(NC(=O)c2cccc3ccccc23)cc1` gave a cholesterol efflux of 7.85%.

In turn, `O=C(Nc1ccc(-c2nc3cc(NC(=O)c4ccccc4[N+](=O)[O-])ccc3o2)cc1)c1ccccc1[N+](=O)[O-]` displayed a cholesterol efflux of 3.07%.

Compound `CCOC(=O)N1CCC(NC(=O)c2ccc3c(c2)N(Cc2ccc(F)cc2)CCS3)CC1` gave a cholesterol efflux of 7.46%.
